High-throughput results (PubChem BioAssay)
Most compounds without a hit are left out; they make up all but 7.1% or so of the library.
Cav32 inh = Cav3.2 calcium influx blockers – cell-based, Fluo-4 calcium fluorescence, FDSS, MLSMR library, primary screen; 4% of 100,000 active; B-score at 10 µM; Cav3.2-expressing cells; stronger effect = lower value;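 active = single-dose well whose peak fluorescence ratio is a statistical outlier from its plate by either plate-standardised score or position-corrected B-score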
PTEN del growth = growth suppression of PTEN-null HCT116, primary screen, cell-based, CellTiter-Glo | HCT116 PTEN-null viability, 60 h; stronger effect = lower value | viability, % at 10 µM | 1.2% of 140,000 active;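 active = viability at or below a set limit, 4 SD under the median of all tested compounds, cut at about 3.7% in these data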;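 note: PTEN knockout HCT116 line with beta catenin targeted HCT116 as companion control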
Fibroblast inh = antiproliferative effect on LL 47 fibroblasts – human, LL 47 cells, CellTiter-Glo luminescence, primary screen; viability, % at 10 µM; LL 47 human lung fibroblast viability, ATP luminescence; stronger effect = lower value; 1.1% of 85,000 active; AID 719, 2007;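 active = viability at or below 50% in the single dose screen; inactive = viability above 50%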;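 note: compound exposure lasted 72 h before the ATP readout; 100% = median luminescence of untreated cell-only wells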
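test system = LL 47 human lung fibroblasts | amount = 1,150 fibroblasts seeded per well | medium = 15% FBS in IMEM | times = overnight cell rest, 72 h compound treatment at 37 °C | measured by = CellTiter-Glo luminescence measuring cellular ATP | read-out = viability percentage against median untreated-cell control | benchmarks = cell-only wells, no compound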
HUVEC prolif 384 = inhibitors of HUVEC proliferation, primary screen, cell-based, 384-well; AID 648, 2007; CellTiter-Glo luminescence, 72 h; stronger effect = lower value; 1.1% of 86,000 active; viability, % at 10 µM (by protocol);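 active = viability at or below 30%; inactive = viability above 30%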;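 note: 100% = median luminescence of DMSO-only cell control wells on each plate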
HCT116 bCat-KO = primary screen for growth suppressors in beta-catenin knockout HCT116 cells (colon tumor, human) | HCT116 beta-catenin knockout viability, CellTiter-Glo, 60 h; stronger effect = lower value | viability, % at 10 µM | 1.5% of 140,000 active | AID 818, 2007;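 active = viability at or under a set limit, the compound median less 4 SD, cut at about 6% in these data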;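 note: 0% = Hyamine 1622 control at 20 µM and 100% = untreated cell control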
H69AR growth 86K = proliferation blockers of H69AR lung cancer cells, primary screen, cell-based, human, 86K library. AID 598, 2007. viability, % at 10 µM. H69AR lung tumor viability, ATP luminescence, 72 h; stronger effect = lower value. 6% of 85,000 active;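 active = viability at or below 40%; inactive = viability above 40%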;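 note: multidrug resistant small cell line overexpressing MRP-1 efflux transporter; 100% = mean luminescence of untreated control wells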
* marks the source's active call; other numbers are inactive results; · = no result given.

SMILES | Cav32 inh | PTEN del growth | Fibroblast inh | HUVEC prolif 384 | HCT116 bCat-KO | H69AR growth 86K
CS(=O)(=O)N(Cc1ccccc1)c1ccc(C(=O)N2CCN(c3cccc(Cl)c3)CC2)cc1 | -3.2 | 17 | 104 | 83 | 14 | 49
CCOC(=O)N1CCN(S(=O)(=O)c2ccc(C(=O)NNc3nc4ccc(Cl)cc4s3)cc2)CC1 | -1.5 | 3.6* | · | · | 4.4* | ·
CCN(C(=O)c1c(C)cc(=O)oc1C)c1ccc2c(c1)OCO2 | 0.55 | 100 | 95 | 90 | 97 | 103
COc1ccc(N2CCN(C(=O)CN(Cc3ccc(Cl)cc3)S(C)(=O)=O)CC2)cc1 | -4.6* | 72 | 93 | 101 | 80 | 94
Cc1ccccc1N(CC(=O)NCCSC1CCCCC1)S(=O)(=O)c1ccccc1 | -6* | 51 | · | · | 47 | ·
COc1ccc(C(=O)Nc2ccc(/C(C)=N/NC(=O)c3ccccc3O)cc2)cc1OC | · | 85 | · | · | 84 | ·
O=C(CN1C(=O)C2(OCCO2)c2ccccc21)c1ccc(Br)cc1 | -5.5* | 87 | 98 | 91 | 92 | 94
O=c1[nH][nH]c(-c2ccccc2O)c1C(C[N+](=O)[O-])c1ccc(Br)cc1 (centres undefined) | · | 1.6* | · | · | 4.2* | ·
c1ccc(-c2nnc3sc(-c4ccncc4)nn23)cc1 | 0.98 | 87 | 96 | 92 | 88 | 80
CCn1c(CSc2nc3ccccc3s2)nc2ccccc21 | -5.7* | 78 | 102 | 81 | 71 | 95
COc1ccc(CCN2C(=O)CC(C(N)=O)SC2=Nc2ccccc2)cc1OC (centres undefined) | 1 | 90 | 103 | 101 | 100 | 78
C=CCn1c(SC(C)CC)nc(O)cc1=O (centres undefined) | -0.00095 | 96 | 95 | 92 | 92 | 98
CCCn1c(/N=C/c2cc(OC)ccc2O)nc2ccccc21 | 0.035 | 77 | 108 | 82 | 80 | 40*
CCOC(=O)/C(=C\c1ccc(OC(F)F)cc1)C1=Nn2c(nnc2-c2ccc(Cl)cc2)SC1 | · | 2.1* | · | · | 1.4* | ·
O=C(Nc1nnc(-c2ccc3c(c2)OCCO3)o1)c1ccc(Cc2ccccc2)cc1 | · | 19 | 89 | 9.6* | 18 | 37*
CCOC(=O)CN1C(=O)C(=O)c2cccc(C)c21 | 0.1 | 74 | 102 | 108 | 81 | 33*
Clc1ccc(-n2nnnc2-c2ccccc2)cc1 | 0.24 | 96 | 99 | 101 | 94 | 105
CCC(C)(C)n1nnnc1CN1CCC(c2nc3ccc(C)cc3[nH]2)CC1 | 0.69 | 38 | 84 | 63 | 20 | 12*
CC1(C)CC(=O)/C(=C\c2cccc([N+](=O)[O-])c2)C(C)(C)N1 | · | 9 | · | · | 18 | ·
COc1ccc(OCc2nc3ccccc3[nH]2)cc1 | 1.2 | 95 | 101 | 99 | 90 | 92
Cc1cccc(NC(=O)C2(c3ccc([N+](=O)[O-])cc3)CCCC2)c1 | -5.5* | 36 | · | · | 40 | ·
O=c1cc(N2CCN(c3ccc(F)cc3)CC2)[nH]c(=O)n1Cc1ccc(F)cc1 | -8.8* | 60 | 90 | 64 | 73 | 73
Cc1sc2ncnc(NCC(c3ccco3)N3CCCC3)c2c1C (centres undefined) | 0.64 | 41 | 89 | 75 | 31 | 36*
O=C(NCc1ccco1)C(c1ccccc1)N(CC1CCCO1)C(=O)Cn1nnc2ccccc21 (centres undefined) | · | 88 | 102 | 105 | 85 | 97
COc1ccc(CCn2c(SCC(=O)Nc3cc(C)on3)nc3ccccc3c2=O)cc1OC | · | 71 | 103 | 68 | 75 | 33*
SMILES | Cav32 inh | PTEN del growth | Fibroblast inh | HUVEC prolif 384 | HCT116 bCat-KO | H69AR growth 86K
CC(C)(C)OC(=O)N[C@@H](Cc1ccccc1)c1nnc(S(=O)(=O)Cc2ccccc2)o1 | 1.8 | 69 | · | · | 47 | ·
CC(Nc1ccccc1)c1cc(Cl)ccc1O (centres undefined) | -7.1* | 101 | 100 | 94 | 84 | 79
CCOC(=O)C1=C(C)OC(N)=C(C#N)C1c1ccc(OC)c(C)c1OC (centres undefined) | -0.25 | 107 | 96 | 95 | 96 | 96
Oc1ccc(CN2CCCc3ccccc32)c2cccnc12 | 0.56 | 5 | 59 | 86 | 10 | 34*
Cc1ccc(N2C(N)=C(C#N)C(c3cccnc3)C3=C2CCCC3=O)cc1 (centres undefined) | 3 | 92 | 93 | 90 | 86 | 30*
NC(=O)CSc1nnc(Cc2cccs2)n1C1CCCCC1 | 1.1 | 99 | 95 | 96 | 92 | 108
Clc1ccc2nnnc(-c3ccccc3)c2c1 | · | 3.1* | · | · | 3.7* | ·
CCOC(=O)N1CCN(C(=O)CCn2c(=S)[nH]c3cc(OCC)c(OCC)cc3c2=O)CC1 | · | 113 | 104 | 97 | 104 | 77
O=C1OCCC1Sc1nnc(-c2ccc(F)cc2)n1Cc1ccccc1 (centres undefined) | · | 105 | · | · | 98 | ·
O=C(Nc1ccccc1F)C1(c2ccccc2)CC1(Cl)Cl (centres undefined) | · | 79 | · | · | 83 | ·
N#Cc1c(NC(=O)CCn2cnc3ccccc3c2=O)oc(-c2ccccc2)c1-c1ccccc1 | -9.4* | 65 | 100 | 80 | 77 | 96
COc1cccc(N=Nc2c(N)[nH]n3c(=O)cc(-c4ccccc4)nc23)c1 | · | 12 | · | · | 3.1* | ·
Cc1cc(C(C)(C)C)oc1C(=O)N(CC(=O)NC1CCCC1)c1c(C)cccc1C | -1.6* | 47 | · | · | 51 | ·
CCOC(=O)c1ccc(NC(=O)CSc2nnc(C)n2-c2ccccc2)cc1 | -1 | 90 | 104 | 86 | 104 | 90
O=c1ccsn1Cc1ccccc1 | -0.93 | 5 | 8.6* | 83 | 1.3* | 1.3*
Cc1ccccc1-n1ncc2c(SCC(=O)NCc3cccs3)ncnc21 | -1.3 | 22 | 79 | 66 | 25 | 28*
CCOc1cc(S(=O)(=O)NCc2ccco2)c(OCC)cc1-n1cnnn1 | 0.17 | 108 | 97 | 91 | 99 | 88
Clc1cccc(Cl)c1CSc1cc2c(nn1)-c1ccccc1CC2 | -3.9* | 82 | · | · | 87 | ·
CC/C(=C\C1CCCCC1)C(NP(=O)(c1ccccc1)c1ccccc1)c1ccccc1 (centres undefined) | -1.3 | 4 | · | · | 5.6* | ·
